The test system of this data set is MS2 coat protein. Nature of the data set: apparent Kd, MS2 coat protein; higher = weaker binding; RNA-MaP array; FMN 200 µM where present. Put shortly: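 Stalled E. coli RNA polymerase transcribed the designs on Illumina sequencing-chip clusters. SNAP-549-labelled MS2 coat protein was titrated from 0.7 or 1.5 nM, doubling to 3 µM, without and then with constant ligand, in 100 mM Tris-HCl pH 7.5, 80 mM KCl, 4 mM MgCl2, BSA, DTT, yeast tRNA and Tween-20. Per-cluster binding curves were fitted to green signal normalised to red-channel RNA signal and control-cluster median Fmax. The apparent Kd is the median of the filtered fits.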

The mark [1] stands for this setting: designed as: OFF switch for flavin mononucleotide, no ligand.
Setting [2] is: ligand present: flavin mononucleotide, designed as: OFF switch for flavin mononucleotide.
[3] abbreviates: designed as: ON switch for flavin mononucleotide, no ligand.
Where [4] appears, read: ligand present: flavin mononucleotide, designed as: ON switch for flavin mononucleotide.

As for “UUCCGGCGUGUAGGAUAUGGAUCCGAUUAGGAUCCAGAAGGACAUGAGGAUCACCCAUGUACAUGUAAACAGUCAUCACCGGAU”, the “apparent Kd” value is, setting by setting: under setting [1], 8.09 nM; under setting [2], 40.2 nM.
Turning to “AGAAAGUCAGGAUAUCAGAAACUAGUCGAAACGACUAGAAAUGAGAAGGGACAUGAGGAUCACCCAUGUAAGAA”, the “apparent Kd” value by setting is: under setting [1], 29.7 nM; under setting [2], 43.4 nM.
For “ACAGAGUGAAGACAGGAUAUUCGCGAUGGCACAUGAGGAUCACCCAUGUUUUGAGCACAUAAACAGAAGAAGGGUUAAAACUCAG”, the “apparent Kd” value by setting is: under setting [3], 132 nM; under setting [4], 13.8 nM.
Take “CGUGUACGAGGAUAUAGAUUAGGCGACAUGAGGAUCACCCAUGUGAUCAAUCUAUUUGGUUUAGAAGGUGUACAUG”: the “apparent Kd” value runs as follows: under setting [1], 16.7 nM; under setting [2], 17.6 nM.
On the same counts, the results for “CGUUUCAUGUCAGGAUAUCCGCGCAGCUUUACGCACGAUAUAAGGGAGCUUGGAGAAGGGACAUGAGGAUCACCCAUGUGCCUC” are 8.6 nM and 12.4 nM.
On the same counts, the results for “UAUUUAUAGCAAGGAUAUGAUUAUUAUUAUUUAUCAGAAGGUGCACAUGAGGAUCACCCAUGUUUUAUAUAUAAUAAUUUAAUU” are 113 nM and 30.6 nM.
For “ACUUUACGAGGAUAUACUGUCGGGCCUCGGGCGUCCAUGCGACAUGAGGAUCACCCAUGUAGAAGGCGUUUACU”, the “apparent Kd” value came out at 25.1 nM under setting [1] and 51.5 nM under setting [2].
Turning to “GCGUUGAACGAGAAGGCCACUACAUGAGGAUCACCCAUGUCGUGGAGUAUUGGAGGAUAUCGAUCGGCGUCUCAUGAGGACAUA”, the “apparent Kd” value by setting is: under setting [1], 5.34 nM; under setting [2], 5.62 nM.
“AAAAAGGCAGGAUAUACAAAAAAAUUUUUAAAAAAAAAAAAACAUGAGGAUCACCCAUGUAGAAGGGCCAAAAA”: the “apparent Kd” value is, setting by setting: under setting [1], 54.2 nM; under setting [2], 51.7 nM.
Turning to “AGCUAGUCAGGAUAUACGAGAACGAACGAAGCAGUGAAGGGACAUGAGGAUCACCCAUGUAGAAGGGACUAGCA”, the “apparent Kd” value is, setting by setting: under setting [1], 36 nM; under setting [2], 82.6 nM.
With “GCGUAUUAGGUGUAGCUAGUCAUUCAAGAAGGGUGAAGAACAUGAGGAUCACCCAUGUAGUUUAUACAGGAUAUUGAUAUACGC”, the “apparent Kd” value under setting [3] is 528 nM and the “apparent Kd” value under setting [4] came out at 235 nM.
With “GCCAUCUCAUGAGGAUAUGCUCCUGUUUCGGGAGCAGAAGGCAUGUCAUAAGACAUGAGGAUCACCCAUGUAGUUAAGAUGGCA”, the “apparent Kd” value came out at 256 nM under setting [3] and 11.3 nM under setting [4].
Consider “AGGAUUGUGCUAGGAUAUCCAGGUUUGCAACAAGGAGAAGGAGCACAUGAGGAUCACCCAUGUUCUCAAAGGCCAUGGCAAUAA”, for which the “apparent Kd” value reads like this: under setting [1], 23.4 nM; under setting [2], 84.2 nM.
On the same counts, the results for “GGAGGGCCUCGAGGAUAUCGCUGCGGUCGUCUGACAUGAGGAUCACCCAUGUGAGAAGGCGAGGCUACUGACUAUGCCCGUUAU” are 27.9 nM and 275 nM.
On the same counts, the results for “AUCAGCUCGUCAGGAUAUGCGUCACUGCGUCAGCAGUGUGGUAAGAUCACAUGAGGAUCACCCAUGUAGAAGGGACGAGCUGAU” are 9.59 nM and 88.2 nM.
On the same counts, the results for “GUAAACCUAGGAUAUACAUGAGGAUCACCCAUGUAUUGAUCGUGCGGCUGUUCCGGAGGUAGAAGGAGGAACCU” are 20.7 nM and 34.2 nM.
For “GCCAUCGCAUGAGGAUAUGGCACCGUUGCGGUGCCAGAAGGCAUGUCAAAUGACAUGAGGAUCACCCAUGUAGUUAAGAUGGCA”, the “apparent Kd” value reads like this: under setting [3], 218 nM; under setting [4], 13.8 nM.
As for “AACAUGUCAGGAUAUGCAACAGGAGACUGACACGCGAGUGAGCAGAAGGGACAUGAGGAUCACCCAUGUUCAAA”, the “apparent Kd” value runs as follows: under setting [1], 19.1 nM; under setting [2], 17.4 nM.
Take “GGUCCACGAGGAUAUCGAUUUUAGUACAUGAGGAUCACCCAUGUUGUCCAGGUUUCGAUUCGAGAAGGCGUGGGCC”: the “apparent Kd” value reads like this: under setting [1], 22.2 nM; under setting [2], 24.6 nM.
On the same counts, the results for “AUAAGCUCGUCAGGAUAUGCGACACUGUUUCUGCAGUGUGGUAUGAUCACAUGAGGAUCACCCAUGUAGAAGGGACGAGCUUAU” are 6.66 nM and 13.9 nM.
For “UGACGGCACACAGGAUAUAGCGCAGAAAGUACGCUAGAAGGGUGAGCACUCGUCCGGGCACAUGAGGAUCACCCAUGUCGUCGA”, the “apparent Kd” value runs as follows: under setting [3], 204 nM; under setting [4], 472 nM.
Consider “GUAGCAUACCGAGGAUAUUCAUACCGGAAACGGACAUGAGGAUCACCCAUGUUUAGAAAUAAUUGGGAGAAGGCGGAAUGCUAC”, for which the “apparent Kd” value runs as follows: under setting [3], 232 nM; under setting [4], 44.7 nM.
For the sequence “GGAUCGAGUGUGAGGAUAUACCUAUGGAAACAUAGGUAGAAGGCACAUGAGGAUCACCCAUGUCCUAACGGUCC”, the “apparent Kd” value by setting is: under setting [1], 350 nM; under setting [2], 514 nM.
On the same counts, the results for “GGCUAGGACAGAGGAUAUACGUGCUAGAGAUACUAGCAAAAUUUCCUCACAUGAGGAUCACCCAUGUAGAAGGCUGUCCUAUCG” are 18.4 nM and 458 nM.
As for “GUGUUGUCAGGAUAUCUUACAUAACUAUCGUUGUUACCAUUGGAGAAGGGACAUGAGGAUCACCCAUGUUAUCC”, the “apparent Kd” value runs as follows: under setting [1], 22.3 nM; under setting [2], 23.7 nM.
With “UGUUGUUCAGGAUAUGGUGUGUUCUACAUGAGGAUCACCCAUGUGGGUCCUGGUUUGGCGUCAGAAGGGAAUGUUG”, the “apparent Kd” value came to 750 nM under setting [1] and 746 nM under setting [2].
For the sequence “GUAGUUAGUAGAGGAUAUUAAUAUGUGUAAUAUUGAGAAGGUUACAUGAGGAUCACCCAUGUGAUCAAUCACUGUUAAGGUUGC”, the “apparent Kd” value runs as follows: under setting [1], 6.97 nM; under setting [2], 7.06 nM.
For “AGUAAGAUGCAGAAGGUGUCAGCGAGAGCUACGACAUGAGGAUCACCCAUGUACUAGGUAGAGUACAAGGAUAUGCAUCUUACA”, the “apparent Kd” value under setting [3] stood at 324 nM and the “apparent Kd” value under setting [4] was 24.6 nM.
On to “UCUAGACAUGAGGAUCACCCAUGUGAGGAUAUGAUGCGAUCGUCGAAAGACGAUAGCAUCAGAAGGCACAUAUG”, for which the “apparent Kd” value runs as follows: under setting [1], 154 nM; under setting [2], 469 nM.
Turning to “GUAGCAUACCGAGGAUAUUCAUACCGGAAACGGACAUGAGGAUCACCCAUGUUACGAAAGUAUUGGGAGAAGGCGGAAUGCUAC”, the “apparent Kd” value worked out at 135 nM under setting [3] and 22.6 nM under setting [4].
With “AGAUUUAAUACAGGAUAUGUUAGUAUACAGUUGAUUGGUUAUUACAUUAUGACAGAAGGGUAGAACAUGAGGAUCACCCAUGUA”, the “apparent Kd” value is, setting by setting: under setting [3], 241 nM; under setting [4], 115 nM.
On the same counts, the results for “UCAUAAAUUCGAGGAUAUCGGUGAUAAAGAAGACGAGAAGGCGAUUAGAGAGAGAUGUUUAUAGACAUGAGGAUCACCCAUGUU” are 30 nM and 24.8 nM.
On to “GCGUAAUAGAUCCUAUUUAUCUACAUGAGGAUCACCCAUGUGCAGGAUAUGCUAUAAUUUAAUAAGCAGAAGGGCAAUUUCCGC”, for which the “apparent Kd” value runs as follows: under setting [1], 73.3 nM; under setting [2], 159 nM.
On the same counts, the results for “GCCGAAAAUGUGAGGAUAUACCUAUGGAAACAUAGGUAGAAGGCACAUGAGGAUCACCCAUGUGUCCAAACGGC” are 19.9 nM and 64.6 nM.
On the same counts, the results for “AGUCGGCAUGAGAAGGGUUACAUGAGGAUCACCCAUGUGAUCAAAUCGUUAACAGGAUAUCAGGCGUCGGGCUUUACCCGGAGG” are 19.5 nM and 125 nM.
In the case of “CGCUGUCACGCAGGAUAUGCAUUGGAUUACAAUGCAGAAGGGCGAUAACAUGAGGAUCACCCAUGUGUAGACAGUGAAGAAGAG”, the “apparent Kd” value by setting is: under setting [3], 145 nM; under setting [4], 27.2 nM.
In the case of “AGCCAGGAUGAGUACCUGAGCGGGAGAAGGUACGAGGGAUCGUCUGGACAUGAGGAUCACCCAUGUAAGGAUAUCCCGCCUAUU”, the “apparent Kd” value under setting [1] was 8.69 nM and the “apparent Kd” value under setting [2] was 15 nM.
On the same counts, the results for “UAAAUGUGAGGAUAUUCGUUGAACUCGGAGACGAGUUUAACGGAGAAGGCACAUGAGGAUCACCCAUGUUCCUU” are 20.4 nM and 211 nM.
For “AGACUGAAGCAAGGAUAUUGUAAGGUUAAUGUACAAGAAGGUGCUGUUUAUGUCUCUUAACAUGAGGAUCACCCAUGUUUUGAA”, the “apparent Kd” value under setting [3] came out at 19.1 nM and the “apparent Kd” value under setting [4] was determined as 19.2 nM.
As for “CUUUUGUGAGGAUAUCAGUAGUAAAUAAAUAAAAUUACUACUGAGAAGGCACAUGAGGAUCACCCAUGUUCCUU”, the “apparent Kd” value under setting [1] was found to be 14.7 nM and the “apparent Kd” value under setting [2] worked out at 28.4 nM.
For the sequence “UUUAUUUUUACAGGAUAUCAUCUAUAUAUCACAUGCACAUGUUUACAUGAGGAUCACCCAUGUUUUGAGAAGGGUAAUGAAACA”, the “apparent Kd” value runs as follows: under setting [3], 79.6 nM; under setting [4], 59 nM.
As to “AAGAAACAUGAGGAUCACCCAUGUGAGGAUAUGAAAAAGAAAAGAAAAGAAAGAAGAAUCAGAAGGCACAAAGG”, the “apparent Kd” value was found to be 30.8 nM under setting [1] and 45.1 nM under setting [2].
In the case of “AUCAGGUCGUCAGGAUAUACGUCACUGCGUCAGCAGUGUGGUAAGAUCACAUGAGGAUCACCCAUGUAGAAGGGACGAGCUGAU”, the “apparent Kd” value was determined as 13.2 nM under setting [1] and 311 nM under setting [2].
As to “CUUUCGUGAGGAUAUGUGGCUUAAAUCGUGAGAUCGAGGCUACAGAAGGCACAUGAGGAUCACCCAUGUUCCUC”, the “apparent Kd” value reads like this: under setting [1], 36 nM; under setting [2], 569 nM.
On the same counts, the results for “CUUUAGCUAGGAUAUACAUGAGGAUCACCCAUGUUAGCGGUCAAUUGGGCCGCGGGUUGUAGAAGGAGCAUUAA” are 32.5 nM and 53.4 nM.
On the same counts, the results for “AAGAAGUCAGGAUAUGCUAAAGAAAUAAAAAGAAAGAAAGAACAUGAGGAUCACCCAUGUAGAAGGGACAAGAA” are 42.9 nM and 40.6 nM.
On the same counts, the results for “GGCAAUAUGUAGGAUAUCGUAUCGGAAACGAUACGAGAAGGGCAAACAUGAGGAUCACCCAUGUUCCUUAAGCC” are 15 nM and 17.4 nM.
Turning to “GACUUUUCUGAGGAUAUUGCAUCAUACGAUUUAUAAGAAGGCAGAACAUGAGGAUCACCCAUGUGGGUUUUUAG”, the “apparent Kd” value was found to be 41.7 nM under setting [1] and 91.1 nM under setting [2].
